# Reference: ChEMBL document CHEMBL1139596, “Non-competitive inhibitors of metabotropic glutamate receptor 5 (mGluR5)” (Bioorg Med Chem Lett, 2005)
# Molecular target: not listed separately
# Experiment: Inhibitory activity against metabotropic glutamate receptor 5 (mGluR5)
# Method in brief: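 Functional FLIPR assay in CHO cells transfected with mGlu5 receptor.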
row,SMILES,Ki [nM]
1,O=C(COC(=O)c1ccc(N2C(=O)C3CC=CCC3C2=O)cc1)c1ccc(C2CCCCC2)cc1 (stereo not drawn),18000
2,Cc1ccc(C(=O)COC(=O)c2ccc(N3C(=O)C4CC=CCC4C3=O)cc2)cc1 (stereo not drawn),9480
3,Cc1ccc(C(=O)COC(=O)c2ccc(N3C(=O)C4CC=CCC4C3=O)cc2)cc1[N+](=O)[O-] (stereo not drawn),3790
4,Cc1ccc(C(=O)COC(=O)c2ccc(N3C(=O)CCCC3=O)cc2)cc1C,3270
5,CC1=CC(=O)N(c2ccc(C(=O)OCC(=O)c3ccc(C)c(C)c3)cc2)C1=O,4800
6,Cc1ccc(C(=O)COC(=O)c2ccc(N3C(=O)C4CCC(C)CC4C3=O)cc2)cc1C (stereo not drawn),113
7,COc1ccc(C(=O)COC(=O)c2ccc(N3C(=O)C4CC=CCC4C3=O)cc2)cc1OC (stereo not drawn),1600
8,Cc1ccc(C(=O)COC(=O)c2ccc(N3C(=O)C4CC(Br)C(Br)CC4C3=O)cc2)cc1C (stereo not drawn),98
9,Cc1ccc(C(=O)COC(=O)c2ccc(N3C(=O)CC(C)CC3=O)cc2)cc1C,1840
10,Cc1ccc(C(=O)COC(=O)c2ccc(N3C(=O)[C@@H]4CCCC[C@H]4C3=O)cc2)cc1C,150
11,Cc1ccc(C(=O)COC(=O)c2ccc(N3C(=O)CC(C)C3=O)cc2)cc1C (stereo not drawn),411
12,O=C(COC(=O)c1ccc(N2C(=O)C3CC=CCC3C2=O)cc1)c1ccc(N2CCOCC2)cc1 (stereo not drawn),3360
13,Cc1ccc(C(=O)COC(=O)c2ccc(N3C(=O)C4CC=CCC4C3=O)cc2)cc1C (stereo not drawn),172
14,Cc1ccc(C(=O)COC(=O)c2ccc(N3C(=O)C4C5C=CC(C5)C4C3=O)cc2)cc1C (stereo not drawn),1010
15,CC1=CCC2C(=O)N(c3ccc(C(=O)OCC(=O)c4ccc(C)c(C)c4)cc3)C(=O)C2C1 (stereo not drawn),216
16,O=C(COC(=O)c1ccc(N2C(=O)C3CC=CCC3C2=O)cc1)c1ccc2ccccc2c1 (stereo not drawn),303
17,O=C(COC(=O)c1ccc(N2C(=O)C3CC=CCC3C2=O)cc1)c1ccc2c(c1)CCCC2 (stereo not drawn),171
18,CC1=C(C)C(=O)N(c2ccc(C(=O)OCC(=O)c3ccc(C)c(C)c3)cc2)C1=O,6430
19,Cc1ccc(C(=O)COC(=O)c2ccc(N3C(=O)[C@H]4CCCC[C@H]4C3=O)cc2)cc1C,190
20,COc1ccc(C(=O)COC(=O)c2ccc(N3C(=O)C4CC=CCC4C3=O)cc2)cc1[N+](=O)[O-] (stereo not drawn),1680
21,O=C(COC(=O)c1ccc(N2C(=O)C3CC=CCC3C2=O)cc1)c1ccc2c(c1)OCCO2 (stereo not drawn),2040
22,Cc1ccc(C(=O)COC(=O)c2ccc(N3C(=O)CCC3=O)cc2)cc1C,506
23,O=C(COC(=O)c1ccc(N2C(=O)C3CC=CCC3C2=O)cc1)c1ccc2c(c1)CCC2 (stereo not drawn),401
24,O=C(COC(=O)c1ccc(N2C(=O)C3CC=CCC3C2=O)cc1)c1ccc(N2CCCC2)cc1 (stereo not drawn),1090

# Tested on: not listed separately
# Experiment: Half life was determined; 1-2h
# Type: ADME
row,SMILES,half-life [h]
1,Cc1ccc(C(=O)COC(=O)c2ccc(N3C(=O)C4CCC(C)CC4C3=O)cc2)cc1C (stereo not drawn),2
2,Cc1ccc(C(=O)COC(=O)c2ccc(N3C(=O)CCC3=O)cc2)cc1C,2

# Molecular target: Metabotropic glutamate receptor 5 (Homo sapiens) (UniProt P41594)
# Sequence (P41594 21-1212 limits assumed): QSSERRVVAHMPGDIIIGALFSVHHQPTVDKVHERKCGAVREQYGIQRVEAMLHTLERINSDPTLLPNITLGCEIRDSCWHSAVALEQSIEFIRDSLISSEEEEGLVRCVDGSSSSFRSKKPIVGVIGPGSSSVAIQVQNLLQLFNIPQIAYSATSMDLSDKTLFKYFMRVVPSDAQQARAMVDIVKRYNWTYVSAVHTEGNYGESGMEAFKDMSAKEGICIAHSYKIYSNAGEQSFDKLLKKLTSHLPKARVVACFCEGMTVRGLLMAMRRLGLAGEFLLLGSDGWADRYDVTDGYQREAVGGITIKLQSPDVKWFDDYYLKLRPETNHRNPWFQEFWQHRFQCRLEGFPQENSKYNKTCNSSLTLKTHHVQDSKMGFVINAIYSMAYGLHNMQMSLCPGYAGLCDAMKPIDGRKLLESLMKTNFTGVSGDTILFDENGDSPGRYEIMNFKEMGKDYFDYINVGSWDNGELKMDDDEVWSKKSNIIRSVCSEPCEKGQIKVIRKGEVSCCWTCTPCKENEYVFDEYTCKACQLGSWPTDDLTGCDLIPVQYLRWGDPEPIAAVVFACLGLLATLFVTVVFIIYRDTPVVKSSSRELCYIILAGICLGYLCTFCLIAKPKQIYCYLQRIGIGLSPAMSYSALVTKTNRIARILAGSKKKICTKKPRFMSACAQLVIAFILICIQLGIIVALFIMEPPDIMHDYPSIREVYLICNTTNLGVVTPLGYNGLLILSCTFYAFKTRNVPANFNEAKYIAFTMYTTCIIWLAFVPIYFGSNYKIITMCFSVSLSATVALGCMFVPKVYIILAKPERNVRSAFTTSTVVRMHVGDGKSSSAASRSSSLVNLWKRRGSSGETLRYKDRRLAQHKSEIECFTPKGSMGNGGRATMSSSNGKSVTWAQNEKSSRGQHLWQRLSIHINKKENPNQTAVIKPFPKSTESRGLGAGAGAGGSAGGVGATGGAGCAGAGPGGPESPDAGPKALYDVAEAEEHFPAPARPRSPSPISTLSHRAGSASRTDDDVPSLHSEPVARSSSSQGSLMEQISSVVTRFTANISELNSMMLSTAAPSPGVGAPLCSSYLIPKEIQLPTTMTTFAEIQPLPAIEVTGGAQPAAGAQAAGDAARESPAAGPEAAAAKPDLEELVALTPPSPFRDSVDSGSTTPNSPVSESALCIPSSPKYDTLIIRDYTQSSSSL
# Experiment: Percent inhibition against metabotropic glutamate receptor 5 (mGluR5) at 10 uM
row,SMILES,inhibition [%]
1,Cc1ccc(C(=O)NNC(=O)c2ccc(N3C(=O)C4CC=CCC4C3=O)cc2)cc1C (stereo not drawn),< 35
2,O=C(COC(=O)c1ccc(N2C(=O)C3CC=CCC3C2=O)cc1)c1ccccc1 (stereo not drawn),18
3,COc1ccc(C(=O)COC(=O)c2ccc(N3C(=O)C4CC=CCC4C3=O)cc2)cc1 (stereo not drawn),39
4,Cc1ccc(C(=O)CNC(=O)c2ccc(N3C(=O)C4CC=CCC4C3=O)cc2)cc1C (stereo not drawn),< 35
5,Cc1ccc(C(=O)COC(=O)c2ccc(N3C(=O)c4ccncc4C3=O)cc2)cc1C,33
6,Cc1ccc(C(=O)COCc2ccc(N3C(=O)C4CC=CCC4C3=O)cc2)cc1C (stereo not drawn),< 35
7,Cc1ccc(NCC(=O)Nc2ccc(N3C(=O)C4CC=CCC4C3=O)cc2)cc1C (stereo not drawn),< 35
8,Cc1ccc(C(=O)COC(=O)c2ccc(NC(=O)C3CC=CCC3C(=O)O)cc2)cc1C (stereo not drawn),34
9,Cc1ccc(NC(=O)Nc2ccc(N3C(=O)C4CC=CCC4C3=O)cc2)cc1C (stereo not drawn),< 35
10,Cc1ccc(C(=O)COC(=O)c2ccc(N3C(=O)C4=C(CCC4)C3=O)cc2)cc1C,10
11,O=C(COC(=O)c1ccc(N2C(=O)C3CC=CCC3C2=O)cc1)c1ccc2c(c1)OCO2 (stereo not drawn),21
12,Cc1ccc(NC(=O)NCc2ccc(N3C(=O)C4CC=CCC4C3=O)cc2)cc1C (stereo not drawn),< 35
13,Cc1cc2c(cc1C)C(=O)N(NC(=O)c1ccc(N3C(=O)C4CC=CCC4C3=O)cc1)C2=O (stereo not drawn),< 35
14,Cc1ccc(C(=O)COC(=O)c2ccc(N3CCCC3=O)cc2)cc1C,38
15,Cc1ccc(CNC(=O)c2ccc(N3C(=O)C4CC=CCC4C3=O)cc2)cc1C (stereo not drawn),< 35
16,Cc1ccc2c(c1)C(=O)N(c1ccc(C(=O)OCC(=O)c3ccc(C)c(C)c3)cc1)C2=O,28
17,Cc1ccc(CCNC(=O)c2ccc(N3C(=O)C4CC=CCC4C3=O)cc2)cc1C (stereo not drawn),< 35
18,Cc1ccc(C(=O)COC(=O)c2ccc(N3C(=O)COCC3=O)cc2)cc1C,41
19,CC1(C)CCC(C)(C)c2cc(C(=O)COC(=O)c3ccc(N4C(=O)C5CC=CCC5C4=O)cc3)ccc21 (stereo not drawn),32
20,Cc1ccc(C(=O)CN(C)C(=O)c2ccc(N3C(=O)C4CC=CCC4C3=O)cc2)cc1C (stereo not drawn),< 35
21,Cc1ccc(CNC(=O)Nc2ccc(N3C(=O)C4CC=CCC4C3=O)cc2)cc1C (stereo not drawn),< 35
22,Cc1ccc(OCCCNC(=O)c2ccc(N3C(=O)C4CC=CCC4C3=O)cc2)cc1C (stereo not drawn),< 35
23,Cc1ccc(NC(=O)c2ccc(N3C(=O)C4CC=CCC4C3=O)cc2)cc1C (stereo not drawn),< 35
24,Cc1ccc(C(=O)CN2C(=O)c3ccc(N4C(=O)C5CC=CCC5C4=O)cc3C2=O)cc1C (stereo not drawn),< 35
25,Cc1ccc(C2CN(C(=O)c3ccc(N4C(=O)C5CC=CCC5C4=O)cc3)CCO2)cc1C (stereo not drawn),< 35
26,Cc1ccc(C(=O)N2CCCN2C(=O)c2ccc(N3C(=O)C4CC=CCC4C3=O)cc2)cc1C (stereo not drawn),< 35
27,Cc1ccc(OCCNC(=O)c2ccc(N3C(=O)C4CC=CCC4C3=O)cc2)cc1C (stereo not drawn),< 35
